The values below come from ChEMBL document CHEMBL1142312, “Anti-Plasmodium activity of tetrazolium salts” (Bioorg Med Chem, 2008).

Data set [1] can be described thus: Inhibition of glutathione reduction of nitrotetrazolium blue chloride.
In a further data set the test system is Plasmodium falciparum. In words: Antimalarial activity against Plasmodium falciparum in LDH reporter assay. The data set is classed as functional, organism-based. In short, it runs like this: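 P. falciparum line ItG cultured in O+ human erythrocytes in RPMI-1640 with 10% human serum and 50 μM hypoxanthine. Twofold serial dilutions from 10 mg/mL DMSO stock, 2% hematocrit, 2% parasitemia. Incubated 72 h at 37 °C under 95% N2/3% CO2/2% O2. Parasite LDH assay read at 650 nm after 1 h. IC50 by non-linear regression, mean ± SE of four determinations.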
A general note: Reporter assays use an easily measured gene product as a stand-in for the process of interest.

A short description of data set [2]: (§1) Toxicity in CHO cells. The format is cell-based, Cricetulus griseus. To be noted: Chinese hamster (Cricetulus griseus), CHO cells. In short, it runs like this: (§2)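 CHO cells grown to 50% confluency in RPMI-1640 with 10% fetal calf serum, 25 mM Hepes and gentamicin. Serial dilutions made from a 10 mg/mL DMSO stock; DMSO-only controls. After 48 h, MTT (10 mg/mL in medium) added for 1 h, then DMSO added and absorbance read at 650 nm. IC50 by non-linear regression of dose–response; mean ± SE of four determinations.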

Another data set deals with CHO. The description is as §1. As to conditions: cho. The format is cell-based, Cricetulus griseus. The procedure, abridged: as §2
Data set [3] in a line: Ratio of IC50 for CHO cells to IC50 for Plasmodium falciparum. The format is functional.

Molecules are shown by their SMILES. Where “and” joins values, the source holds several entries; their conditions need not be identical. Identical values can stand only once.

As a reminder, the IC50 is the point on the concentration scale where inhibition reaches its midpoint. Read a low IC50 as greater potency.

Consider `O=S(=O)(O)c1cc(N=C=S)ccc1/C=C/c1ccc(N=C=S)cc1S(=O)(=O)O`, for which inhibition in data set [1] was half-maximal at 31 µM (IC50). In other words, the double-digit micromolar range.
Consider `CC(=O)Nc1ccc(/C=C/c2ccc(N=C=S)cc2S(=O)(=O)O)c(S(=O)(=O)O)c1`, for which the IC50 in data set [1] turned out to be 2.7 µM.
As to `O=[N+]([O-])c1ccc(-[n+]2nc(-c3ccccc3)nn2-c2ccccc2)cc1.[Cl-]`, the IC50 is 9.1 µM and 4.5 µM in the data set with Plasmodium falciparum; 16.2 µM in data set [2]; 12 µM in the data set with CHO. Further, the “Ratio IC50” value in data set [3] was 1.8 and 2.7.
For `COc1cc(-c2nn(-c3ccccc3)[n+](-c3ccc(Cl)cc3)n2)ccc1OCc1ccccc1.[Cl-]`, the IC50 in the data set on Plasmodium falciparum (Plasmodium falciparum) is 3.8 µM; in data set [2], 32 µM. The “Ratio IC50” value in data set [3] was found to be 8.4.
In the same order, the values of `COc1ccc(-n2nc(-c3ccc(-c4ccccc4)cc3)n[n+]2-c2ccc(F)cc2)cc1.[Cl-]` are 1.7 µM, 19 µM and 11.2.
Regarding `CCCCCCCCCCCOc1cccc(-c2nn(-c3ccccc3)[n+](-c3ccccc3)n2)c1.[Cl-]`, the results for the half-inhibitory concentration (IC50) (in the data set on Plasmodium falciparum (Plasmodium falciparum); in data set [2]) were 2.5 µM and 5 µM, respectively. The “Ratio IC50” value in data set [3] amounted to 2.
With `Fc1cccc(-[n+]2nc(-c3ccc(OCc4ccccc4)cc3)nn2-c2ccccc2)c1.[Cl-]`, the concentration for half-maximal inhibition (IC50) with Plasmodium falciparum (Plasmodium falciparum) is 0.42 µM; in data set [2], 4.3 µM. The “Ratio IC50” value in data set [3] was 10.2.
Taken in the same sequence, the figures for `Fc1cccc(-[n+]2nc(-c3ccccc3)nn2-c2ccccc2)c1.[Cl-]` were 2.2 µM, 36 µM and 16.4.
As to `[Cl-].c1ccc(-n2nc(C3CCCCC3)n[n+]2-c2ccccc2)cc1`, the 50% inhibitory concentration (IC50) turned out to be 6.2 µM in the data set on Plasmodium falciparum (Plasmodium falciparum) and 25 µM in data set [2]. For the same compound, in data set [3], the “Ratio IC50” value came to 4.
Taken in the same sequence, the figures for `CCCCCCc1nn(-c2ccccc2)[n+](-c2ccccc2)n1.[Br-]` were 3.4 µM, 21 µM and 6.2.
For the compound `CCCCCCCCCCCOc1ccc(-c2nn(-c3ccccc3)[n+](-c3ccccc3)n2)cc1.[Cl-]`, the IC50 in the data set on Plasmodium falciparum (Plasmodium falciparum) amounted to 4 µM; in data set [2] it was 0.4 µM. In data set [3], the “Ratio IC50” value worked out at 0.1.
For the compound `Clc1ccc(-[n+]2nc(-c3ccc(OCc4ccccc4)cc3)nn2-c2ccccc2)cc1.[Cl-]`, the IC50 in the data set on Plasmodium falciparum (Plasmodium falciparum) stood at 1.14 µM; in data set [2], 4.6 µM. Besides, the “Ratio IC50” value in data set [3] was found to be 4.
As for `O=[N+]([O-])c1ccc(-n2nc(-c3ccccc3)n[n+]2-c2ccc(I)cc2)cc1.[Cl-]` [IODONITROTETRAZOLIUM CHLORIDE], the figures for the IC50 (in the data set on Plasmodium falciparum (Plasmodium falciparum); in data set [2]) were 81 µM and 49 µM, respectively. Also, the “Ratio IC50” value in data set [3] was found to be 0.6.
Taken in the same sequence, the figures for `Brc1cccc(-[n+]2nc(-c3ccc(OCc4ccccc4)cc3)nn2-c2ccccc2)c1.[Cl-]` were 0.4 µM, 8.1 µM and 20.3.
